Reference: publication PMC4716096 (Kidney Research and Clinical Practice, 2012)

Legend:
[1] = transplant recipient group with a high BMI; cited from earlier work
[2] = n-octanol versus water; cited from earlier work
[3] = Pharmacokinetic profile of tacrolimus; type: in vivo, human; conditions: dose-adjusted whole-blood concentrations; P=0.024 and 0.031
In short: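 Stable Korean kidney recipients (n=18; ≥20 y, ≥6 months post-transplant, creatinine <2.0 mg/dL) on steroid/mycophenolate/tacrolimus, trough-targeted 5–10 ng/mL. Fasting; whole blood drawn pre-morning dose (C0) and at 1–4 h post-dose; mass spectrometry. AUC0–4 by linear trapezoidal rule; values dose-adjusted. Lean/fat mass by bioelectrical impedance; groups split at median, compared by Mann-Whitney U (P<0.05).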

C0 and C4 in the high-fat group compared with the low-fat group [3]: significantly elevated
Compound: C=CC[C@@H]1/C=C(\C)C[C@H](C)C[C@H](OC)[C@H]2O[C@@](O)(C(=O)C(=O)N3CCCC[C@H]3C(=O)O[C@H](/C(C)=C/[C@@H]3CC[C@@H](O)[C@H](OC)C3)[C@H](C)[C@@H](O)CC1=O)[C@H](C)C[C@@H]2OC [tacrolimus]
tacrolimus levels [1]: higher than 15 ng/mL | partition coefficient of tacrolimus in n-octanol relative to water [2]: 1000 fold
